# Apaf-1 act – activates human Apaf-1 apoptosome; 330,000 tested, 0.31% active; AID 489031; Apaf-1 apoptosome caspase-3 activation, DEVD-Rh110 fluorescence; hits give low values; activity change, negative = activation, % at 20 µM; O14727;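 active = activity change at or below -40% at 20 µM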
# Target sequence (O14727 whole entry, looked up): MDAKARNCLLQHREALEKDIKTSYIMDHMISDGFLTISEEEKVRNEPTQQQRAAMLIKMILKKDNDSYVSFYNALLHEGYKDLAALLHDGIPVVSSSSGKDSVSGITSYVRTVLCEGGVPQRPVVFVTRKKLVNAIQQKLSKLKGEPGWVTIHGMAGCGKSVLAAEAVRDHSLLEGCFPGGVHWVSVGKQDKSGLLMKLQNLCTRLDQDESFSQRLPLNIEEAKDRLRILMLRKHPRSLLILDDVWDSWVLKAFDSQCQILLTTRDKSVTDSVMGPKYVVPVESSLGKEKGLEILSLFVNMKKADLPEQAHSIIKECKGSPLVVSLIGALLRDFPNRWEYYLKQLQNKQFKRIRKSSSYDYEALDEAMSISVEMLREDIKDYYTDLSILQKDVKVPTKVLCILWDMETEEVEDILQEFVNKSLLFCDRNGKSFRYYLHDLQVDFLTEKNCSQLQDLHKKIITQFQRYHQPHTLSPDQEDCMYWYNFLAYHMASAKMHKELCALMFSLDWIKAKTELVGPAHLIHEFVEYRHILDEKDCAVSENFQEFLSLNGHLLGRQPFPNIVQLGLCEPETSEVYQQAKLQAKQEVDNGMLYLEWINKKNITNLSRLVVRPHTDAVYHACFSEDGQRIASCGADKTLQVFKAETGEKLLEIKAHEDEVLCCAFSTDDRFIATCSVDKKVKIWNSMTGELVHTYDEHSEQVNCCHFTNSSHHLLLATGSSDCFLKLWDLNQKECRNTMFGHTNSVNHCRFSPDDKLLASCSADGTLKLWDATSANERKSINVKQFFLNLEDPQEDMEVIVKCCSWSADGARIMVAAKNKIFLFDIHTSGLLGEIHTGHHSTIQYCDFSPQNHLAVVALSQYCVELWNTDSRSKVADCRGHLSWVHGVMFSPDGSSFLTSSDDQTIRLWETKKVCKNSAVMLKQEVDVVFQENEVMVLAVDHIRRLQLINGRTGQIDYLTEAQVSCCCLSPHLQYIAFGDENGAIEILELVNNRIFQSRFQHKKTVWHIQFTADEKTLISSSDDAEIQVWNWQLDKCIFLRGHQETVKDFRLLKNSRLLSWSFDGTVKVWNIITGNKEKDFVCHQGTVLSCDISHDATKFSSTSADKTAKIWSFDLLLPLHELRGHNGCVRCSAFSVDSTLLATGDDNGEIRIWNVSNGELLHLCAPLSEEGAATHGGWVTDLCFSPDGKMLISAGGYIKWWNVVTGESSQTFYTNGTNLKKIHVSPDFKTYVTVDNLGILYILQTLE
#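 Material: biochemical Apaf-1 apoptosome reconstitution; Medium: 20 mM HEPES buffer, pH 7.5, containing CHAPS and BSA; Reagent: dATP, cytochrome c, and (Z-DEVD)2-Rh110 caspase-3 substrate; Times: 30 min preincubation, 50 min reaction, room temperature; Signal: Rh110 fluorescence, excitation 480 nm, emission 540 nm; Measure: Caspase-3 activity via Apaf-1.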
# Rh110 act interf – interferes with Rh110 fluorescence, flagging false Apaf-1 activators. fluorescence interference (activity change), % at 20 µM, hits read low. AID 504616. shares compounds with Apaf-1 act. 980 tested, under 10 active. Rh110 fluorescence interference, quenched caspase reaction, Ex480/Em540;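 active = mean activity change at or below -40% when tested at 20 µM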
# Apaf-1 act conf2 – Apaf-1 (human) activation, single-dose confirmed. shares compounds with Apaf-1 act. reconstituted apoptosome caspase-3 activity, DEVD-Rh110 fluorescence; hits give low values. activity change, negative = activation, % at 20 µM. 980 tested, 5% active;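 active = mean activity change at or below -40%, meaning activation of 40% or more, at 20 µM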
# Fluor interf act – shows fluorescence interference in the Apaf-1 activator assay format; shares compounds with Apaf-1 act; fluorescence interference counterscreen; 55 tested, under 10 active; EC50, µM; call rule not given here
# Numbers stand for hits; n = inactive; x = no result shown. Not all results are given here.
SMILES,Apaf-1 act,Rh110 act interf,Apaf-1 act conf2,others
CCC1CCc2sc(C(=O)NCC(c3ccc(OC)cc3)N3CCCC3)cc2C1 (configuration not stated),n,x,x,
O=C(Nc1ccc(Oc2ccccc2)cc1)C1CCN(c2c3c(nc4ncnn24)CCC3)CC1,n,x,x,
CCNC(=O)Oc1ccc[nH]c1=O,n,x,x,
Cc1oc2c(c1C(=O)NCc1cccnc1)C(=O)c1ccccc1C2=O,n,x,x,
CN(C)c1ncc(C2=C(Cl)C(=O)C(N3CCCC3)=C(Cl)C2=O)s1,n,x,x,
O=C(O)/C=C/C(=O)c1ccc(O)cc1,-83.5,n,n,
CN(C)c1cc(N/N=C\c2ccccc2)nc(N(C)C)n1,n,x,x,
CCOC(=O)c1c(CN(C)C)n(C)c2c(O)c(N=NC(N)=O)c3ccc(Br)cc3c12,n,x,x,
Cc1ccc(C(=O)NC2CCN(C(=O)Nc3ccccc3)CC2)cc1,-49.7,n,n,
O=c1[nH]c(C2CCN(S(=O)(=O)c3ccc(C(F)(F)F)cc3)CC2)nc2c1nnn2Cc1ccc(F)cc1,n,x,x,
Cc1cc(C)cc(NC(=O)C2C3C=CC4(O3)C2C(=O)N(CCCN2CCCCC2)C4C(=O)NC2CCCCC2)c1 (configuration not stated),-325,n,n,
O=C(NCc1ccccc1)c1ccc2nc(-c3ccco3)c(-c3ccco3)nc2c1,n,x,x,
CCOC(=O)C1CCN(C2=C(NS(=O)(=O)c3ccc(Br)cc3)C(=O)c3ccccc3C2=O)CC1,n,x,x,
CCOc1cc2[nH]c(=O)n(CCCCC(=O)NCc3ccco3)c(=O)c2cc1OCC,-190.1,n,n,
O=C1NC(c2ccc(-c3ccccc3[N+](=O)[O-])o2)C(C(=O)c2ccc(F)cc2)C(O)(C(F)(F)F)N1 (configuration not stated),n,x,x,
CCOc1ccccc1N(CC(=O)Nc1ccc(S(=O)(=O)N2CCOCC2)cc1)S(=O)(=O)c1ccc(Cl)cc1,-68,n,n,
CCOC(=O)C(=O)Nc1cc(Cl)ccc1C,-54.4,n,n,
OCCNC(=S)Nc1ccc2nsnc2c1,n,x,x,
O=S(=O)(NCC(c1ccccc1)N1CCNCC1)c1ccc(Cl)cc1 (configuration not stated),n,x,x,
Cc1c(C)n(CCC(=O)O)c2ccccc12,-70,n,n,
Oc1ccccc1/C=N/Nc1cc(N2CCCC2)nc(N2CCCC2)n1,n,x,x,
O=C(NCc1ccc2c(c1)OCO2)Nc1cccc(Cl)c1,-45,n,n,
CN(Cc1ccccc1)c1oc(-c2ccco2)nc1C#N,n,x,x,
O=C(O)CCCNC(=O)C(c1ccccc1)c1ccccc1,n,x,x,
CC12COC3(P(=O)(c4ccccc4)c4ccccc4)CC1CCC23CP(=O)(c1ccccc1)c1ccccc1 (configuration not stated),n,x,x,
SMILES,Apaf-1 act,Rh110 act interf,Apaf-1 act conf2,others
CCCN1CCN(C(=O)C2CCN(S(=O)(=O)c3c(C)noc3/C=C/c3ccc(C)cc3)CC2)CC1,n,x,x,
CN(C)S(=O)(=O)Oc1cccc(C(=O)Nc2ccc(Cl)c(Cl)c2)c1,-40.4,n,n,
NC1(C#Cc2ccc3c(=O)c4ccccc4sc3c2)CCCCC1,n,x,x,
COCC(=O)O[C@]1(CCN(C)CCCc2nc3ccccc3[nH]2)CCc2cc(F)ccc2[C@@H]1C(C)C,n,x,x,
CCN(c1ccccc1)c1cc2ccccc2c(=O)[nH]1,n,x,x,
COc1cc2nc(N3CCNCC3)nc(N)c2cc1OC,n,x,x,
C#CCOCCOCCOCCNc1nc(N2CCN(C(=O)CCCCCCCCCCNC(=O)Cn3cc(C[C@@H](C)O)nn3)CC2)nc(N2CCN(C(=O)CCCCCCCCCCNC(=O)[C@@H]([C@H](C)CC)n3cc(CCCCCN)nn3)CC2)n1,n,x,x,
CCc1ccc(S(=O)(=O)/N=C2\C=C(NS(=O)(=O)c3ccccc3)C(=O)c3ccccc32)cc1,n,x,x,
CCOC(=O)c1c(C)n(-c2ccc(C)cc2)c2c(C(C(C)=O)C(=O)O)c(Br)c(O)c(O)c12 (configuration not stated),n,x,x,
O=C1Cc2ccccc2C(=O)N1OCc1ccc(Cl)cc1,n,x,x,
Nc1ccc(Br)c2cccnc12,n,x,x,
CC(/C=N/NC(=O)Cc1cc(=O)[nH][nH]1)=C\c1ccccc1,n,x,x,
COc1ccc(Br)cc1CNc1ccc(O)cc1,n,x,x,
c1ccc(-c2nc(C3CCCCC3)no2)cc1,-154,n,n,
O=C(Nc1ccccc1)Nc1ccc(O)c2ccccc12,n,x,x,
Cc1cccc(C)c1OCC(=O)N(Cc1ccco1)C1CCS(=O)(=O)C1 (configuration not stated),-378.0,n,n,
COc1ccc(C(=O)Nc2nc3c(s2)Cc2cc(OC)ccc2-3)cc1,n,x,x,
CCN(C(=O)Cn1c(=O)n2nc(CCn3nc(C)cc3C)nc2c2ccccc21)c1cccc(C)c1,-291,n,n,
CCCCCCCCCCCCC/C=C/[C@@H](O)[C@@H](N)CO,n,x,x,
CSc1nc(NC(C)(C)C)nc(Oc2ccc(=O)n(C)n2)n1,-55,n,n,
CC1=NN(c2ccc(C)c(C)c2)C(=O)/C1=C/c1ccc2c(c1)n(C)c(=O)n2C,n,x,x,
Cc1ccc(SC(C)c2nc(-c3ccccc3)no2)cc1 (configuration not stated),-247,n,n,
CCOc1ccccc1NC(=O)COc1ccc2ccc(=O)oc2c1,-87,n,n,
CCN(Cc1ccccc1)S(=O)(=O)c1ccc(C(=O)N(CCCN(C)C)c2nc3cc4c(cc3s2)OCCO4)cc1,n,x,x,
CCN1CCN(c2ccc(S(=O)(=O)N3CCCCC3)cc2NC(=O)/C=C/c2ccc(OC(F)F)cc2)CC1,n,x,x,
SMILES,Apaf-1 act,Rh110 act interf,Apaf-1 act conf2,others
CCOC(=O)Nc1ccc(NCc2ccc(F)cc2)nc1N,n,x,x,
CNC[C@@H]1Oc2ccc(NC(=O)Nc3cccc4ccccc34)cc2C(=O)N([C@@H](C)CO)C[C@@H]1C,n,x,x,
CCC/C(=C1/c2ccccc2C(=O)N1c1ccccc1)c1cnc(OC)nc1,n,x,x,
CC(C)[C@H](CN1CCC[C@H]1CN1C(N)=NC[C@H]1C(C)C)N1C[C@@H](Cc2ccccc2)N(CCCC2CCCC2)C1=N,n,x,x,
COc1ccccc1-c1sc2cc3c(cc2c1-c1ccc(OCCN2CCCCC2)cc1)OCO3,n,x,x,
COC(=O)CCC(=O)OC1(C)C(=O)C2=CN(CCc3ccccn3)C(c3ccc(OC)cc3)=CC2=C(Br)C1=O (configuration not stated),n,x,x,
O=[N+]([O-])c1ccc(O)c(C=Nc2cccc3ccccc23)c1,n,x,x,
COc1ccc2c3c(cccc13)N(C)N=C2C,n,x,x,
O=C(NC1CC1)c1cc2ccccc2o1,-363.2,n,n,
CSCCC(NC(=O)COc1ccccc1)C(=O)N1CCC(C(N)=O)CC1 (configuration not stated),n,x,x,
COc1ccc(-c2noc(-c3ccccc3C(=O)NCc3ccco3)n2)cc1OC,-324,n,n,
CN1Cc2c(N3CCOCC3)nc3sc(C(=O)c4ccc(Br)cc4)c(N)c3c2CC1(C)C,n,x,x,
Cc1noc(/C=C/c2cccs2)c1S(=O)(=O)N1CCC(C(=O)NCCCN2CCC(C)CC2)CC1,n,x,x,
CC(C)N(C(=O)[C@H]1C[C@H](CC(=O)NCCC2=CCCCC2)C(=O)N2CCc3c([nH]c4ccc(Cl)cc34)[C@]12C)C(C)C,n,x,x,
COc1cc2c(cc1NC(=O)C(C)N1CCN(S(=O)(=O)c3ccc(C)c(C)c3)CC1)oc1ccccc12 (configuration not stated),-578,n,n,
Cc1ccc(C)c(S(=O)(=O)c2c(C)cc(C)nc2Cl)c1,-303,n,n,
COc1cc2c(cc1OC)CN(Cc1cc(=O)oc3cc(C)c(Cl)cc13)CC2,-42.9,n,n,
